# Published values of several laboratories.
# Each line is one published result; the experiments were not run side by side.
# Cell line: A549
# Observed: cell growth or viability
SMILES,method,time,IC50
CNC(=S)N/N=C/c1cccc2cc3ccccc3nc12,MTT,48 h,26.9 µM
Cc1ccc(C(C)C)c(OC2=C(Cl)C(=O)c3ccccc3C2=O)c1,MTT,24 h,40 µg/mL
CC(C)CNC(=S)N/N=C/c1ccc(N2CCC(O)CC2)cc1,MTT,24 h,1.5 µM
CCCn1cnc2ccc(-c3ccc4sc(NC(=O)Nc5ccc(F)cc5)nc4c3)cc2c1=O,MTT,72 h,0.44 µM
OC1CCN(c2ccc(/C=N/NC(=S)Nc3cccc(Cl)c3Cl)cc2)CC1,MTT,24 h,0.58 µM
COc1cccc(NC(=O)Nc2nc3cc(-c4ccc5ncn(CCN(C)C)c(=O)c5c4)ccc3s2)c1,MTT,72 h,0.91 µM
O=C(N[C@@H](CSCc1ccc([N+](=O)[O-])cc1)C(=O)NO)c1ccccc1,MTT,48 h,48.2 µM
O=C(O)c1ccc(NCc2cccc(O)c2)cc1,resazurin,72 h,> 100 µM
CCCn1cnc2ccc(-c3ccc(N4CCCCCC4=O)nc3)cc2c1=O,CCK-8,72 h,> 10 µM
C/C(=N\c1nc(N)nc(/N=C(\C)c2c(O)c3ccccc3oc2=O)n1)c1c(O)c2ccccc2oc1=O,MTT,48 h,5.58 µM
Cc1cc(NS(=O)(=O)c2ccc(NC(=O)/C(C#N)=C/c3cccnc3)cc2)no1,MTT,48 h,> 200 µM
CCCC(=O)Nc1ccc(-c2ccc3ncn(CCC)c(=O)c3c2)cn1,CCK-8,72 h,0.46 µM
COc1cccc(NC(=S)N/N=C/c2cccc3cc4ccccc4nc23)c1,MTT,48 h,> 50 µM
O=c1[nH]cc(F)c(=O)[nH]1,MTT,48 h,42.5 µM
OC1CCN(c2ccc(/C=N/NC(=S)Nc3ccc(Cl)cc3)cc2)CC1,MTT,24 h,2.92 µM
O=C(Cn1cc(COc2ncnc3[nH]cnc23)nn1)Nc1ccc(O)cc1,MTT,,26 µM
N=C(N)c1ccc(OCCCCCOc2ccc(C(=N)N)cc2)cc1,ATP luminescence,72 h,12.8 µM
CC(C)NC(=O)Nc1nc2cc(-c3ccc4ncn(Cc5ccccc5)c(=O)c4c3)ccc2s1,MTT,72 h,> 20 µM
O=C(C=Cc1ccc(OCCCOc2ccc(C=CC(=O)c3cccs3)cc2)cc1)c1cccs1,MTT,48 h,92.4 µM
O=C(O)c1ccc(NCc2cccc([N+](=O)[O-])c2)cc1,resazurin,72 h,> 100 µM
CN1CCC(NC2CCc3[nH]c4c(C(N)=O)ccc(-c5ccccc5Cl)c4c3C2)CC1 (stereo not drawn),,96 h,0.0301 µM
Cc1ccc(NC(=O)Nc2ccc(-c3ccc4ncn(Cc5ccccc5)c(=O)c4c3)cn2)cc1,CCK-8,72 h,> 10 µM
COc1cc(CNc2ccc(C(=O)O)cc2)cc(OC)c1O,resazurin,72 h,> 100 µM
NNc1nc2ccc(Br)cc2c(=O)n1-c1ccc(F)cc1,MTT,48 h,63.9 µM
C(=N\Nc1cc(N/N=C/c2cccc3cccnc23)ncn1)/c1cccc2cccnc12,MTT,48 h,14.8 µM
CCCCn1cnc2ccc(-c3ccc(NC(=O)NCc4ccccc4)nc3)cc2c1=O,CCK-8,72 h,0.38 µM
CC(C)Cc1ccc([C@H](C)C(=O)O)cc1,SRB,72 h,349 µM
OC1CCN(c2ccc(/C=N/NC(=S)NCCc3ccccc3)cc2)CC1,MTT,24 h,1.33 µM
C/C(=N\CCNCC/N=C(\C)c1c(O)c2ccccc2oc1=O)c1c(O)c2ccccc2oc1=O,MTT,48 h,8.75 µM
CCCn1cnc2ccc(-c3ccc(NC(=O)CC(C)CC)nc3)cc2c1=O (stereo not drawn),CCK-8,72 h,1.49 µM
C#Cc1cccc(Nc2ncnc3cc(OCCOC)c(OCCOC)cc23)c1,MTT,48 h,17.3 µM
COc1ccc(NC(=O)Nc2nc3cc(-c4ccc5ncn(CCN(C)C)c(=O)c5c4)ccc3s2)cc1,MTT,72 h,5.46 µM
CN(C)C(=O)Nc1nc2ccc(Br)cc2c(=O)n1-c1ccccc1,MTT,48 h,31.1 µM
COc1ccc(NC(=O)Nc2nc3cc(-c4ccc5ncn(CCN6CCOCC6)c(=O)c5c4)ccc3s2)cc1,MTT,72 h,1.4 µM
COc1cccc2c1C(=O)c1c(O)c3c(c(O)c1C2=O)C[C@@](O)(C(=O)CO)C[C@@H]3O[C@H]1C[C@H](N)[C@H](O)[C@H](C)O1,MTT,,3.87 µg/mL
CC(=O)Nc1nc2cc(-c3ccc4ncn(Cc5ccccc5)c(=O)c4c3)ccc2s1,MTT,72 h,> 20 µM
CC(C)[C@@H]1NC(=O)[C@@H](CCCNC(=N)N)NC(=O)[C@H]([C@@H](C)O)NC(=O)[C@@H](CCCN)NC(=O)[C@H](Cc2ccc(O)cc2)NC(=O)[C@@H](Cc2ccccc2)NC1=O,ATP luminescence,,> 100 µM
COc1cc(CNc2ccc(C(=O)O)cc2)ccc1O,resazurin,72 h,> 100 µM
CCCn1cnc2ccc(-c3ccc(NC(=O)CC)nc3)cc2c1=O,CCK-8,72 h,2.35 µM
C/C(=N\CCNCCNCC/N=C(\C)c1c(O)c2ccccc2oc1=O)c1c(O)c2ccccc2oc1=O,MTT,48 h,6.66 µM
NS(=O)(=O)c1ccc(-n2nc(C(=O)NN3C(=O)CCC3=O)cc2-c2ccccc2)cc1,fluorescence,48 h,24 µM
NNc1nc2c(Cl)cc(Cl)cc2c(=O)n1-c1ccccc1,MTT,48 h,> 200 µM
CCCCC(=O)Nc1cc(C)c(-c2ccc3ncn(CCC)c(=O)c3c2)cn1,CCK-8,72 h,> 10 µM
O=C(Nc1cccc(F)c1)Nc1nc2cc(-c3ccc4ncn(CCN5CCOCC5)c(=O)c4c3)ccc2s1,MTT,72 h,> 20 µM
CSc1ccc(CNc2ccc(C(=O)O)cc2)cc1,resazurin,72 h,> 100 µM
NS(=O)(=O)c1ccc(-n2nc(C(=O)NN=Cc3ccc(O)cc3)cc2-c2ccccc2)cc1,fluorescence,48 h,7.9 µM
CCC(=O)Nc1nc2cc(-c3ccc4ncn(Cc5ccccc5)c(=O)c4c3)ccc2s1,MTT,72 h,> 20 µM
CCCCn1cnc2ccc(-c3ccc(NC(=O)c4ccccc4)nc3)cc2c1=O,CCK-8,72 h,> 10 µM
COC(=O)c1cc(C(C)=NNc2nc(-c3cccc4cc[nH]c34)cs2)ccc1O,MTT,96 h,92.3 µM
NS(=O)(=O)c1ccc(-n2nc(C(=O)NN=Cc3ccccc3O)cc2-c2ccccc2)cc1,fluorescence,48 h,9.25 µM
O=C(C=Cc1cccs1)c1ccc(OCCOc2ccc(C(=O)C=Cc3cccs3)cc2)cc1,MTT,48 h,42 µM
